MC4R antag cAMP = blocks human MC4R cAMP signaling. P32245. MC4R-expressing cells, MTII-stimulated cAMP, LANCE TR-FRET. inhibition, % at 6.5 µM. 360,000 tested, 0.48% active. AID 540295;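 active = inhibition above its plate's cutoff, the mean of tested wells on that plate plus 3 SD, cut at about 29% in these data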;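 also: 0% = Melanotan II alone and 100% = Melanotan II plus saturating MCL0020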
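Material – human MC4R-expressing U2OS cells · Repeats – no replicates · Detection – TR-FRET with Eu-cAMP and labeled anti-cAMP, 671 nm · Times – compound 30 min, challenge 1 h, detection 1 h · Compound – single nominal compound dose of 6.5 µM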
PG9 Ab binder = PG9 antibody binding by small molecule; TR-FRET gp120-PG9 antibody binding; inhibition, % at 6.7 µM; 360,000 tested, 0.43% active; in the data active = inhibition above about 8.5%
NR1D1 modulator = modulators of human Rev-erb alpha DNA binding. activity, % at 10 µM. Rev-erbα–FITC-DNA binding, fluorescence polarization, 90 min. P20393. 370,000 tested, 0.79% active;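 active = activity above about 14%, limit read from the data; passing the limit was not always enough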;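 also: 0% = DMSO wells with 35 nM protein and 100% = DMSO wells with 750 nM protein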
Target sequence (P20393 whole entry, looked up): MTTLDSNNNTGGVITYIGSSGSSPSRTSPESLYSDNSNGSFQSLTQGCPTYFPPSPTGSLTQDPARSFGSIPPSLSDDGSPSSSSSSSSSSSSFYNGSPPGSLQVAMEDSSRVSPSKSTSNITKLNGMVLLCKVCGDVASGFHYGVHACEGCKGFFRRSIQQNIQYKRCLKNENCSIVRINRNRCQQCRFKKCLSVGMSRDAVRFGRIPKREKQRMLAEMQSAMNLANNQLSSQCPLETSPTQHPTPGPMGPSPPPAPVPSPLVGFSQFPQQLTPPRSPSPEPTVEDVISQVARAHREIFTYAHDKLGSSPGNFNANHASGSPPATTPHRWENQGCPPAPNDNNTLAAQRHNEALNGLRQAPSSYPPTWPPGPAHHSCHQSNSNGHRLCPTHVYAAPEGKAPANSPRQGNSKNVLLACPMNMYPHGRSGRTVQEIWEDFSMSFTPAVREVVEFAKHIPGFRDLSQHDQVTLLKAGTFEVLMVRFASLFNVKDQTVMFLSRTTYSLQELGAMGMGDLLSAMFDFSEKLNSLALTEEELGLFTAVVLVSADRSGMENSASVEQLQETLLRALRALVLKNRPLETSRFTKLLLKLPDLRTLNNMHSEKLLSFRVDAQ
MC4R barr agon = agonists of human melanocortin 4 receptor (MC4R) beta-arrestin; P32245; U2OS MC4R beta-arrestin complementation, luminescence; percent of melanotan II response, DMSO zero; AID 540308; 360,000 tested, 0.98% active; activation, % at 8.9 µM;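 active = activation above a per-plate cutoff, the mean activation of sample wells on that plate plus 3 SD, cut at about 8% in these data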
NR2E3 ag-1 = activates human NR2E3 receptor. Q9Y5X4. CHO-S Gal4-NCOR/VP16-NR2E3 two-hybrid, luciferase. inhibition of corepressor binding, % at 3.98 µM. 360,000 tested, 0.35% active. AID 602229;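 active = inhibition above the mean of all tested compounds plus 3 SD, cut at about 70% in these data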;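 also: 0% = DMSO with NR2E3 transfected cells and 100% = cells lacking NR2E3 construct; higher means lower luciferase signal from less NR2E3 corepressor binding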
NR2E3 ag-2 = agonists of human nuclear receptor NR2E3 | 320,000 tested, 0.12% active | inhibition of corepressor binding, % at 4.78 µM | Q9Y5X4 | GST-NR2E3/biotin-RetCOR TR-FRET, 1536-well;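 active = percent inhibition above the cutoff of mean plus 3 SD of all tested compounds, set per screening campaign, cut at about 20% in these data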;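 also: 0% = DMSO wells and 100% = biotin wells as full block of FRET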
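Material – GST-tagged NR2E3 plus biotinylated RetCOR corepressor · Quantity – NR2E3 fusion 1.35 nM · Times – 5 h incubation at 4 °C · Medium – pH 7.5 Tris-based buffer · Technique – TR-FRET, Eu(K)-anti-GST donor, streptavidin-D2 acceptor, ex 340, em 617/671 nm · Benchmarks – high control biotin, low control 0.6% DMSO · Format – 1536-well plates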
NR2E3 ag confirm = NR2E3 agonism confirmed in two-hybrid assay; inhibition, % at 3.98 µM; 2,300 tested, 51% active; shares compounds with NR2E3 ag-1; CHO-S mammalian two-hybrid NR2E3-NCOR, luciferase luminescence;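 active = average inhibition above a cutoff equal to the mean inhibition of all tested compounds plus one SD, cut at about 70% in these data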;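 also: 0% = DMSO in NR2E3 cells and 100% = DMSO in cells lacking NR2E3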
GAL4-VP16 luc = counter-screen for NR2E3 agonists: GAL4-VP16 reporter inhibitors; shares compounds with NR2E3 ag-1; CHO-S GAL4-VP16 luciferase reporter, luminescence; inhibition, % at 3.98 µM; 2,300 tested, 29% active;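 active = mean inhibition above a cutoff equal to the average over all tested compounds plus one standard deviation, cut at about 70% in these data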;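 also: luciferase from a UAS reporter driven by GAL4-VP16 transactivation; 0% = DMSO with VP16-transfected cells and 100% = DMSO with cells lacking VP16; higher means less reporter light so more repression of VP16 activity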
* marks the source's active call; other numbers are inactive results; nt = no result given. Most compounds without a hit are left out; they make up all but 2.7% or so of the library.

SMILES	MC4R antag cAMP	PG9 Ab binder	NR1D1 modulator	MC4R barr agon	NR2E3 ag-1	NR2E3 ag-2	NR2E3 ag confirm	GAL4-VP16 luc
O=C(CSc1ncn(-c2ccccc2)n1)c1cccs1	-0.7	-0.3	2.0	-1.4	-118.6	-1.7	nt	nt
COc1ccccc1-[n+]1c(C)cc(/C=C2\Sc3ccccc3N2C)cc1C	-34.7	-17.1	16.1	-2.7	91.6*	-9.8	96.9*	82.8*
N#Cc1c(-c2ccccc2)nc(SCc2ccc(Cl)cc2)[nH]c1=O	3.0	0.7	-3.4	0.1	72.2*	5.6	58.4	35.7
COc1ccc2cc(S(=O)(=O)NCc3cccnc3)ccc2c1	12.3	2.1	7.4	0.2	57.1	3.9	25.8	37.8
CCOC(=O)c1cn(CC)c2c(ccc3ccccc32)c1=O	4.6	-1.9	7.6	-0.8	-39.4	3.1	nt	nt
O=C(Nc1cccc([N+](=O)[O-])c1)NC1CCS(=O)(=O)C1 (centres undefined)	8.0	0.7	-1.2	-3.3	-13.8	3.0	nt	nt
CCCn1c(C)cc(C(=O)CN2C(=O)c3ccccc3S2(=O)=O)c1C	3.6	0.3	6.2	-2.5	57.8	nt	46.3	19.2
CNC(=O)Oc1ccc2c(c1)[C@]1(C)CCN(C)C1N2C (some centres undefined)	1.6	1.7	-5.8	-0.9	-14.4	3.8	nt	nt
Cc1ccc(C(=O)OC(C)C(=O)NC2CCCCC2)cc1S(=O)(=O)N1CCCCC1 (centres undefined)	4.2	0.3	10.1	0.2	23.2	2.5	nt	nt
COc1ccc(OC)c(C(=O)c2ccc(C(=O)Nc3ccccc3)cc2)c1	-1.8	-0.1	2.9	-1.1	10.7	-5.5	nt	nt
CCc1cccc(NS(=O)(=O)c2ccc3c(c2)n(C)c(=O)n3C)c1	4.8	2.6	-2.3	-0.1	64.4	-0.9	58.5	44.2
C=CCn1c(Cc2nc3ccc(Cl)cc3[nH]2)n[nH]c1=S	5.4	1.6	0.2	-0.8	-16.8	0.8	nt	nt
CC(=NNC(=S)Nc1ccc(C)cc1)c1ccccn1	7.5	-0.9	8.7	-3.8	71.0*	nt	-23.9	5.0
CC(=NNC(=S)Nc1cccc(C)c1)c1ccccn1	12.3	0.4	4.7	-1.4	66.7	nt	-63.2	-21.8
C/C(=N\NC(=S)Nc1cccc(C)c1)c1ccccc1	0.5	-0.5	-1.5	-1.5	71.2*	-1.8	-17.8	-77.5
Cc1ccc(-c2csc(N3CCC(NS(=O)(=O)c4ccc5c(c4)OCCO5)CC3)n2)cc1	0.8	-0.7	1.2	1.1	88.6*	0.4	99.1*	89.4*
C=CCN(CC=C)C(=S)NC(=O)c1ccc([N+](=O)[O-])cc1	3.5	-1.2	3.8	-2.5	66.1	2.9	-6.2	-10.3
CCOC(=O)Nc1ccc2c(c1)C(=NNC(=S)NC)c1ccccc1-2	13.5	-1.8	4.5	-3.4	86.1*	nt	-17.9	-21.4
CCc1c(C)nc2nc(SCc3ccccc3Cl)[nH]n2c1=O	-1.7	1.4	3.8	-1.2	68.8	-3.3	84.2*	61.0
CC(=O)Nc1cccc(-c2nc3ccccc3s2)c1	-3.2	-2.1	-1.1	-0.2	-119.5	4.6	nt	nt
Cc1ccc(C=C2SC(=S)N(CCCC(=O)Nc3cccc(C(=O)O)c3)C2=O)cc1	14.0	0.2	-2.2	0.0	72.8*	nt	32.1	88.0*
CCCc1nc(SCC(=O)Nc2cc(C)on2)c2ccccc2n1	6.8	1.3	4.0	-0.9	21.7	1.3	nt	nt
COc1ccc(NC(=S)NNC(=O)CCn2cc([N+](=O)[O-])cn2)cc1	-1.9	-0.5	0.5	2.6	-17.8	6.6	nt	nt
COc1ccccc1NC(=S)NN=C(C)c1ccccn1	-11.1	-0.7	-4.1	1.0	78.3*	nt	-25.7	-1.1
Cc1cccc(Nc2nc(N3CCCCC3)nc(N3CCCCC3)n2)c1	9.4	0.8	1.8	-1.8	-20.1	2.2	nt	nt
SMILES	MC4R antag cAMP	PG9 Ab binder	NR1D1 modulator	MC4R barr agon	NR2E3 ag-1	NR2E3 ag-2	NR2E3 ag confirm	GAL4-VP16 luc
CCCCNC(=O)N1CCCC(C(=O)c2cc(C)c(OC)c(C)c2)C1 (centres undefined)	-3.0	-2.4	0.4	-1.7	-14.6	0.0	nt	nt
Cc1ccc(NNC(=O)C(=O)N2CCCCC2)cc1	6.0	-0.8	-1.8	-0.8	57.4	1.8	37.4	24.2
Cc1ccc(NC(=O)Cc2csc(-c3ccccc3)n2)cc1F	13.9	-1.4	-2.8	3.2	8.6	0.5	nt	nt
CN1CCN(c2ccc(S(=O)(=O)N3CCCCC3)cc2NC(=O)/C=C/c2ccc(Cl)c([N+](=O)[O-])c2)CC1	7.6	0.3	-4.0	-2.5	-5.1	-2.4	nt	nt
CCC(=O)n1nc(-c2ccc(Cl)cc2)nc1N	8.7	0.1	-3.2	-0.6	-37.2	-2.4	nt	nt
COc1ccc2c3n(nc2c1)CCN=C3c1ccc(Cl)cc1	0.6	-0.6	4.1	-2.9	-10.1	3.8	nt	nt
Cc1ccc(-n2nnnc2SCn2nnc3ccccc3c2=O)c(C)c1	1.9	-0.8	0.4	-0.1	92.1*	0.0	88.7*	72.2*
CC1CCC(=C(C#N)C(=O)Nc2cccc(Cl)c2)CC1 (centres undefined)	-4.1	-0.2	-2.0	0.0	-34.6	0.8	nt	nt
CN(Cc1ccc(OC(F)F)cc1)C(=O)c1cccc(S(=O)(=O)N2CCN(Cc3ccccc3)CC2)c1	6.0	1.1	3.5	-0.2	91.3*	nt	92.4*	76.2*
Oc1ccc(/C=N/N2CCN(C3c4ccccc4-c4ccccc43)CC2)cc1	12.6	-1.6	-6.5	6.3	-13.8	-0.6	nt	nt
CC(C)(C)c1ccc(C(=O)O/N=C(\N)c2ccccn2)cc1	16.4	1.7	-2.4	3.9	105.8*	6.1	88.7*	76.2*
COc1ccc(N2CCN(S(=O)(=O)c3ccc4oc(=O)ccc4c3)CC2)cc1	7.1	1.1	-5.2	-1.4	-27.1	2.2	nt	nt
COc1ccc(C(=O)Nc2ccc(NC(=O)c3cccc(F)c3)cn2)cc1	6.1	2.5	1.0	-1.1	-8.8	-12.6	nt	nt
CC(NS(=O)(=O)c1ccc(Cl)c(Cl)c1)C(=O)OCC(=O)Nc1ccc2c(c1)OCO2 (centres undefined)	13.8	-0.6	0.8	-2.2	-44.7	2.6	nt	nt
CCOc1ccccc1N(C(=O)Nc1ccc(Cl)cc1)C1=NCCS1	12.1	2.0	-9.0	-2.0	-10.7	3.1	nt	nt
Cc1nn(-c2ccccc2)c(N2CCCC2)c1/C=N/NC(=O)c1cc2ccccc2cc1O	5.8	0.0	-2.0	-2.2	-34.7	1.4	nt	nt
O=C(NCCC1=CCCCC1)c1cc(S(=O)(=O)N2CCOCC2)ccc1Cl	-0.7	0.9	-3.8	1.9	6.3	0.3	nt	nt

Bioassay records (PubChem BioAssay)
